Measured values as given in ChEMBL document CHEMBL3525900, “Pharmacokinetics, distribution, and metabolism of [14C]sunitinib in rats, monkeys, and humans” (Drug Metab Dispos, 2012).

What was measured:
[1] = Drug excretion in feces of female Sprague-Dawley rat treated with [14C]sunitinib at 5 mg/kg, iv administered as single dose by liquid scintillation counting; format: ADME, organism-based; set-up: dose 5 mg/kg, dosed compound name [14C]Sunitinib, route intravenous; conditions: in vivo
Summary of the method: (§1)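 Five female rats given a single tail-vein bolus of [14C]sunitinib L-malate, 5 mg/kg free base equivalents (50 µCi/kg). Urine and feces collected over 0-72 h into dry-ice cooled containers. Urine counted directly by liquid scintillation; feces homogenized and combusted in oxygen before counting. Expired air also monitored.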

[2] = Drug excretion in urine of female Sprague-Dawley rat treated with [14C]sunitinib at 5 mg/kg, iv administered as single dose by liquid scintillation counting; format: ADME, organism-based; set-up: dose 5 mg/kg, dosed compound name [14C]Sunitinib, route intravenous; conditions: in vivo; summary of the method: as §1
[3] = Drug excretion in urine of female cynomolgus monkey treated with [14C]sunitinib at 6 mg/kg, po administered as single dose by liquid scintillation counting; format: ADME, organism-based, Macaca fascicularis; set-up: dose 6 mg/kg, dosed compound name [14C]Sunitinib, route oral; conditions: in vivo
Summary of the method: (§2)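 Cynomolgus monkeys given one oral gavage dose of [14C]sunitinib L-malate, 6 mg/kg (37 µCi/kg). Urine collected at 0-4, 4-8 and 8-24 h, feces at 0-8 and 8-24 h, then both daily to 14 days; samples stored at -80 °C. Duplicate urine aliquots counted by liquid scintillation; homogenized feces combusted before counting.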

Rattus norvegicus [4] = test: Cmax in female Sprague-Dawley rat plasma treated with [14C]sunitinib at 15 mg/kg, po administered as single dose by LC/MS/MS analysis; format: ADME, organism-based; set-up: dose 15 mg/kg, dosed compound name [14C]Sunitinib, route oral; conditions: in vivo
Summary of the method: (§3)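 Single dose of [14C]sunitinib L-malate as free base, 50 µCi/kg. IV dose was 5 mg/kg by tail vein in 5 females. Oral dose was 15 mg/kg by gavage in 3 females and 3 males. Total radioactivity was by scintillation counting. […] Cmax was read from raw data, t½ by log-linear regression, AUC by linear trapezoidal rule.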

Rattus norvegicus [5] = test: Tmax in female Sprague-Dawley rat plasma treated with [14C]sunitinib at 15 mg/kg, po administered as single dose by LC/MS/MS analysis; format: ADME, organism-based; set-up: dose 15 mg/kg, dosed compound name [14C]Sunitinib, route oral; conditions: in vivo
Rattus norvegicus [6] = test: AUC (0 to infinity) in female Sprague-Dawley rat plasma treated with [14C]sunitinib at 15 mg/kg, po administered as single dose by LC/MS/MS analysis; format: ADME, organism-based; set-up: time infinity, dose 15 mg/kg, dosed compound name [14C]Sunitinib, route oral; conditions: in vivo; summary of the method: as §3
Rattus norvegicus [7] = test: Apparent terminal half life in female Sprague-Dawley rat plasma treated with [14C]sunitinib at 15 mg/kg, po administered as single dose by LC/MS/MS analysis; format: ADME, organism-based; set-up: dose 15 mg/kg, dosed compound name [14C]Sunitinib, route oral; conditions: in vivo; summary of the method: as §3
Rattus norvegicus [8] = test: Cmax in male Sprague-Dawley rat plasma treated with [14C]sunitinib at 15 mg/kg, po administered as single dose by LC/MS/MS analysis; format: ADME, organism-based; set-up: dose 15 mg/kg, dosed compound name [14C]Sunitinib, route oral; conditions: in vivo; summary of the method: as §3
Rattus norvegicus [9] = test: Tmax in male Sprague-Dawley rat plasma treated with [14C]sunitinib at 15 mg/kg, po administered as single dose by LC/MS/MS analysis; format: ADME, organism-based; set-up: dose 15 mg/kg, dosed compound name [14C]Sunitinib, route oral; conditions: in vivo
Rattus norvegicus [10] = test: AUC (0 to infinity) in male Sprague-Dawley rat plasma treated with [14C]sunitinib at 15 mg/kg, po administered as single dose by LC/MS/MS analysis; format: ADME, organism-based; set-up: time infinity, dose 15 mg/kg, dosed compound name [14C]Sunitinib, route oral; conditions: in vivo; summary of the method: as §3
Rattus norvegicus [11] = test: Apparent terminal half life in male Sprague-Dawley rat plasma treated with [14C]sunitinib at 15 mg/kg, po administered as single dose by LC/MS/MS analysis; format: ADME, organism-based; set-up: dose 15 mg/kg, dosed compound name [14C]Sunitinib, route oral; conditions: in vivo; summary of the method: as §3
Rattus norvegicus [12] = test: Cmax in female Sprague-Dawley rat plasma treated with [14C]sunitinib at 5 mg/kg, iv administered as single dose by LC/MS/MS analysis; format: ADME, organism-based; set-up: dose 5 mg/kg, dosed compound name [14C]Sunitinib, route intravenous; conditions: in vivo; summary of the method: as §3
Rattus norvegicus [13] = test: Tmax in female Sprague-Dawley rat plasma treated with [14C]sunitinib at 5 mg/kg, iv administered as single dose by LC/MS/MS analysis; format: ADME, organism-based; set-up: dose 5 mg/kg, dosed compound name [14C]Sunitinib, route intravenous; conditions: in vivo
Rattus norvegicus [14] = test: AUC (0 to infinity) in female Sprague-Dawley rat plasma treated with [14C]sunitinib at 5 mg/kg, iv administered as single dose by LC/MS/MS analysis; format: ADME, organism-based; set-up: time infinity, dose 5 mg/kg, dosed compound name [14C]Sunitinib, route intravenous; conditions: in vivo; summary of the method: as §3
Homo sapiens [15] = test: Cmax in human plasma treated with [14C]sunitinib at 50 mg, po administered as single dose by LC/MS/MS analysis; format: ADME, organism-based; set-up: dose 50 mg, route oral, dosed compound name [14C]Sunitinib; conditions: in vivo
Summary of the method: (§4)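 Open-label phase I study in 8 subjects given one 50 mg oral dose of [14C]sunitinib (100 µCi). Plasma total radioactivity was counted by scintillation on triplicate 0.25 mL aliquots. Sunitinib was quantified by LC-MS-MS. Noncompartmental analysis: Cmax read directly, terminal t½ = ln(2)/slope of the log-concentration regression, AUC by linear trapezoidal rule to the last detectable concentration.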

Homo sapiens [16] = test: Tmax in human plasma treated with [14C]sunitinib at 50 mg, po administered as single dose by LC/MS/MS analysis; format: ADME, organism-based; set-up: dosed compound name [14C]Sunitinib; conditions: in vivo
Homo sapiens [17] = test: AUC (0 to infinity) in human plasma treated with [14C]sunitinib at 50 mg, po administered as single dose by LC/MS/MS analysis; format: ADME, organism-based; set-up: dose 50 mg, time infinity, route oral, dosed compound name [14C]Sunitinib; conditions: in vivo; summary of the method: as §4
Homo sapiens [18] = test: Terminal half life in human plasma treated with [14C]sunitinib at 50 mg, po administered as single dose by LC/MS/MS analysis; format: ADME, organism-based; set-up: dosed compound name [14C]Sunitinib; conditions: in vivo
Cynomolgus monkey [19] = test: Cmax in female cynomolgus monkey plasma treated with [14C]sunitinib at 6 mg/kg, po administered as single dose by LC/MS/MS analysis; format: ADME, organism-based, Macaca fascicularis; set-up: dose 6 mg/kg, dosed compound name [14C]Sunitinib, route oral; conditions: in vivo
Summary of the method: (§5)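 Cynomolgus monkeys of both sexes received one oral gavage of [14C]sunitinib L-malate at 6 mg/kg (37 µCi/kg). Femoral-vein blood was taken into heparin from 0.5 to 336 h. Plasma was kept cold and protected from light, then stored at -80 °C. Total radioactivity was by scintillation counting and sunitinib by methanol-extraction LC-MS-MS. Cmax was from raw data, t½ from the log-linear terminal slope, AUC(0-∞) by linear trapezoidal rule.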

Cynomolgus monkey [20] = test: Tmax in female cynomolgus monkey plasma treated with [14C]sunitinib at 6 mg/kg, po administered as single dose by LC/MS/MS analysis; format: ADME, organism-based, Macaca fascicularis; set-up: dose 6 mg/kg, dosed compound name [14C]Sunitinib, route oral; conditions: in vivo
Cynomolgus monkey [21] = test: AUC (0 to infinity) in female cynomolgus monkey plasma treated with [14C]sunitinib at 6 mg/kg, po administered as single dose by LC/MS/MS analysis; format: ADME, organism-based, Macaca fascicularis; set-up: time infinity, dose 6 mg/kg, dosed compound name [14C]Sunitinib, route oral; conditions: in vivo; summary of the method: as §5
Cynomolgus monkey [22] = test: Terminal half life in female cynomolgus monkey plasma treated with [14C]sunitinib at 6 mg/kg, po administered as single dose by LC/MS/MS analysis; format: ADME, organism-based, Macaca fascicularis; set-up: dose 6 mg/kg, dosed compound name [14C]Sunitinib, route oral; conditions: in vivo
Cynomolgus monkey [23] = test: Cmax in male cynomolgus monkey plasma treated with [14C]sunitinib at 6 mg/kg, po administered as single dose by LC/MS/MS analysis; format: ADME, organism-based, Macaca fascicularis; set-up: dose 6 mg/kg, dosed compound name [14C]Sunitinib, route oral; conditions: in vivo; summary of the method: as §5
Cynomolgus monkey [24] = test: Tmax in male cynomolgus monkey plasma treated with [14C]sunitinib at 6 mg/kg, po administered as single dose by LC/MS/MS analysis; format: ADME, organism-based, Macaca fascicularis; set-up: dose 6 mg/kg, dosed compound name [14C]Sunitinib, route oral; conditions: in vivo
Cynomolgus monkey [25] = test: AUC (0 to infinity) in male cynomolgus monkey plasma treated with [14C]sunitinib at 6 mg/kg, po administered as single dose by LC/MS/MS analysis; format: ADME, organism-based, Macaca fascicularis; set-up: time infinity, dose 6 mg/kg, dosed compound name [14C]Sunitinib, route oral; conditions: in vivo; summary of the method: as §5
Cynomolgus monkey [26] = test: Terminal half life in male cynomolgus monkey plasma treated with [14C]sunitinib at 6 mg/kg, po administered as single dose by LC/MS/MS analysis; format: ADME, organism-based, Macaca fascicularis; set-up: dose 6 mg/kg, dosed compound name [14C]Sunitinib, route oral; conditions: in vivo
[27] = Retention time of compound by LC/MS/MS analysis; format: physicochemical; set-up: dosed compound name [14C]Sunitinib
Rattus norvegicus [28] = test: Apparent terminal half life in female Sprague-Dawley rat plasma treated with [14C]sunitinib at 5 mg/kg, iv administered as single dose by LC/MS/MS analysis; format: ADME, organism-based; set-up: dose 5 mg/kg, dosed compound name [14C]Sunitinib, route intravenous; conditions: in vivo; summary of the method: as §3
[29] = Drug excretion in urine of male cynomolgus monkey treated with [14C]sunitinib at 6 mg/kg, po administered as single dose by liquid scintillation counting; format: ADME, organism-based, Macaca fascicularis; set-up: dose 6 mg/kg, dosed compound name [14C]Sunitinib, route oral; conditions: in vivo; summary of the method: as §2
[30] = Drug excretion in feces of female Sprague-Dawley rat treated with [14C]sunitinib at 15 mg/kg, po administered as single dose by liquid scintillation counting; format: ADME, organism-based; set-up: dose 15 mg/kg, dosed compound name [14C]Sunitinib, route oral; conditions: in vivo
Summary of the method: (§6)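 Female and male rats given one oral gavage dose, 15 mg/kg free base equivalents (50 µCi/kg). Urine and feces collected on dry ice, protected from light, over 0-4, 4-8 and 8-24 h, then daily to 72 h. Urine aliquots counted by liquid scintillation; homogenized feces combusted in oxygen before counting. Counts 5 min, external quench correction.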

[31] = Drug excretion in urine of female Sprague-Dawley rat treated with [14C]sunitinib at 15 mg/kg, po administered as single dose by liquid scintillation counting; format: ADME, organism-based; set-up: dose 15 mg/kg, dosed compound name [14C]Sunitinib, route oral; conditions: in vivo; summary of the method: as §6
[32] = Drug excretion in feces of male Sprague-Dawley rat treated with [14C]sunitinib at 15 mg/kg, po administered as single dose by liquid scintillation counting; format: ADME, organism-based; set-up: dose 15 mg/kg, dosed compound name [14C]Sunitinib, route oral; conditions: in vivo; summary of the method: as §6
[33] = Drug excretion in urine of male Sprague-Dawley rat treated with [14C]sunitinib at 15 mg/kg, po administered as single dose by liquid scintillation counting; format: ADME, organism-based; set-up: dose 15 mg/kg, dosed compound name [14C]Sunitinib, route oral; conditions: in vivo; summary of the method: as §6
[34] = Drug excretion in feces of human treated with [14C]sunitinib at 50 mg, po administered as single dose by liquid scintillation counting; conditions: in vivo
[35] = Drug excretion in urine of human treated with [14C]sunitinib at 50 mg, po administered as single dose by liquid scintillation counting; conditions: in vivo

For CCNCCNC(=O)c1c(C)[nH]c(/C=C2\C(=O)Nc3ccc(F)cc32)c1C, the Compound recovery [1] was 18.5%, the Compound recovery [2] was 0.5% and the Compound recovery [3] was 1.4%. The Cmax (Rattus norvegicus [4]) was 1412 ng/mL, the Tmax (Rattus norvegicus [5]) was 7 h and the AUC (Rattus norvegicus [6]) was 37225 ng·h/mL. It also gave a t1/2 lambda z (Rattus norvegicus [7]) of 9 h, a Cmax (Rattus norvegicus [8]) of 4561 ng/mL and a Tmax (Rattus norvegicus [9]) of 6 h. The AUC (Rattus norvegicus [10]) was 68854 ng·h/mL, the t1/2 lambda z (Rattus norvegicus [11]) was 7.1 h and the Cmax (Rattus norvegicus [12]) was 450 ng/mL. The Tmax (Rattus norvegicus [13]) was 3 h, the AUC (Rattus norvegicus [14]) was 6724 ng·h/mL and the Cmax (Homo sapiens [15]) was 6.2 ng/mL. For the same compound, the Tmax (Homo sapiens [16]) was 6.7 h, the AUC (Homo sapiens [17]) was 592.6 ng·h/mL and the “beta t1/2” value (Homo sapiens [18]) was 93.2 h. It also gave a Cmax (Cynomolgus monkey [19]) of 54 ng/mL, a Tmax (Cynomolgus monkey [20]) of 7 h and an AUC (Cynomolgus monkey [21]) of 1272 ng·h/mL. For the same compound, the “beta t1/2” value (Cynomolgus monkey [22]) was 19 h, the Cmax (Cynomolgus monkey [23]) was 67 ng/mL and the Tmax (Cynomolgus monkey [24]) was 8 h. For the same compound, the AUC (Cynomolgus monkey [25]) was 1383 ng·h/mL, the “beta t1/2” value (Cynomolgus monkey [26]) was 19 h and the Retention_time [27] was 2.5 min. It also gave a t1/2 lambda z (Rattus norvegicus [28]) of 8.4 h, a Compound recovery [29] of 1.1% and a Compound recovery [30] of 32.1%. For the same compound, the Compound recovery [31] was 1.4%, the Compound recovery [32] was 21% and the Compound recovery [33] was 1.7%. It also gave a Compound recovery [34] of 25% and a Compound recovery [35] of 6.9%.
